Screening results deposited in PubChem BioAssay by Broad Institute.
CDK5 p35 inh = CDK5/p35 (human) kinase inhibition; AID 488839; hit rate 0.01% among 330,000; Q00535+Q15078; inhibition, % at 10 µM; Recombinant CDK5/p35, ADP-Glo luminescence, 60 min;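 active = highest replicate inhibition of at least 50% and at least 75% of replicates reaching 50%; inconclusive = only one of the two criteria met; inactive = both criteria failed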;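 also: plate controls were DMSO neutral control for no effect and GW8510 at 10 µM for full effect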
SR-BI uptake up = activators of SR-BI mediated HDL lipid uptake; CHO ldlA[mSR-BI] cells, DiI-HDL uptake fluorescence, 3 h; 100 = double the neutral-control signal; activation, % at 12.5 µM; hit rate 0.096% among 320,000; AID 504775;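 active = mean replicate activation of at least 60% and every replicate at or above 60%; inconclusive = mean or all-replicate condition met, but not both; inactive = mean below 60% and not all replicates reaching 60%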;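 also: 0% = median plate neutral-control signal and 100% = twice that signal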
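material = CHO ldlA[mSR-BI] cells | medium = Ham's F12 with 0.5% BSA, HEPES 25 mM, pH 7.4 | reagent = fluorescent DiI-HDL, 10 µg/mL final | compound dosing = single-point compound dose | incubation = 3 h, 37 °C | measured by = bottom-read fluorescence, 550/595 nm | measure = HDL uptake via cellular fluorescence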
SR-BI HDL uptake = inhibitors of mouse SR-BI mediated HDL lipid uptake | Q61009 | inhibition, % at 12.5 µM | hit rate 0.96% among 320,000 | ldlA[mSR-BI] CHO cells, DiI-HDL uptake fluorescence, 3 h;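 active = mean replicate inhibition of at least 70% and a set share of replicates each scoring 70 or more; inconclusive = meets just one of the two criteria; inactive = fails both criteria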;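 also: 0% = median of neutral control wells and 100% = median of positive control wells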
Target sequence (Q61009 whole entry, looked up): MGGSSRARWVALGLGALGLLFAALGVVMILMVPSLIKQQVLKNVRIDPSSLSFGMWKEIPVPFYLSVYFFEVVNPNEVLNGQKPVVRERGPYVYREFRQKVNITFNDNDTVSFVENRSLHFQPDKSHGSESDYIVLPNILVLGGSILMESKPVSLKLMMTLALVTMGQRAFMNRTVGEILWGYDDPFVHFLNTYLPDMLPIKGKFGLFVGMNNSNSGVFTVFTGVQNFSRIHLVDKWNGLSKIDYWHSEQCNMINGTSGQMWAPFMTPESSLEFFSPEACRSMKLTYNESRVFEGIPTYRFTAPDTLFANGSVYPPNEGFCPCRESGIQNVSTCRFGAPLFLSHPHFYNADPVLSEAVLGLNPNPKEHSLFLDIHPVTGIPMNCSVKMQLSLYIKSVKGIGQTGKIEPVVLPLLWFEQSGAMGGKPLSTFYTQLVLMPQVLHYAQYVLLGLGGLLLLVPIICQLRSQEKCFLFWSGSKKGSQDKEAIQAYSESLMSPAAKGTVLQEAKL
dFosB activator = activators of mouse delta FosB homodimer. purified delta FosB, TAMRA-CDK5 oligo fluorescence polarization; percent of positive-control signal above neutral wells. hit rate 0.99% among 340,000. P13346. activation, % at 25 µM;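 active = mean activation above about 17%, with every replicate also reaching it, limit read from the data, passing the limit was not always enough; inconclusive = only one of the two conditions met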
* marks the source's active call; other numbers are inactive results; u = inconclusive; x = no result given; ! = not confirmed by another sample. Only some compounds are listed: those with a hit (about 2% of all), similar ones and a draw of the others.

SMILES	CDK5 p35 inh	SR-BI uptake up	SR-BI HDL uptake	dFosB activator
Nc1nnc(SCC(=O)Nc2sc3c(c2C(=O)c2ccccc2)CCCC3)s1	-1	-51	51	-8
COc1cc(NC(=O)CCCNC(=O)c2ccc(Cl)cc2)cc(OC)c1OC	-1	14	-14	5
O=[N+]([O-])c1ccc(S(=O)(=O)Nc2nc3ccccc3nc2Nc2ccccc2)cc1	-1	-78	78*	-9
Cc1ccc(Nc2nc(N)c3ccccc3n2)cc1Cl	5	5	-5	28*
COc1cc(C(=O)Nc2ccc(-c3nc4cc(C)ccc4o3)c(O)c2)cc(OC)c1OC	-1	-59	59	27*
COc1cc(OC)cc(C(=O)Nc2sc3c(c2C(N)=O)CCC3)c1	-5	x	x	4
Cc1[nH]c2ccccc2c1/C=N/NC(N)=S	1	-86	86*	-4
Cc1ccc2[nH]c(CSc3ccccc3)cc(=O)c2c1	1	19	-19	-10
O=C(Nc1ccc(N2CCN(C(=O)c3ccco3)CC2)c(Cl)c1)c1cc2ccccc2o1	2	-82	82*	4
O=C(O)CCSc1nnc(SCC(=O)NC2CCS(=O)(=O)C2)s1 (stereo not drawn)	1	11	-11	8
Cc1cc(C)c(O)c(CN(C)Cc2cc(Cl)cc(Cl)c2O)c1	0	-112	112*	-6
O=C(Nc1ccccc1)c1ccccc1OCc1ccc(F)cc1	-1	-74	74*	-1
COc1ccccc1N(C)S(=O)(=O)c1ccc(Cl)c(C(=O)NNC(=O)c2ccccc2O)c1	-2	-81	81*	-7
COc1ccc(C(=O)N2CCCc3ccccc32)cc1OC	-6	-83	83*	3
COc1ccc(Nc2nnc(-c3ccccc3)c3ccccc23)cc1C(=O)N1CCCCC1	1	-48	48	-10
CN1/C(=C\C=C2/SC(=S)NC2=O)C(C)(C)c2ccccc21	4	7	-7	70*
COC(=O)C1CN(C(=O)C(C)Oc2ccc(C)c(C)c2)c2ccccc2O1 (stereo not drawn)	0	11	-11	0
Cc1c2ccncc2cc2c1[nH]c1ccccc12	1	-47	47	78*
COc1cc(OC)cc(C(=O)Nc2cccc(C(C)=O)c2)c1	-1	-49	49	-13
O=C(COC(=O)/C=C/c1ccc(C(F)(F)F)cc1)NCc1ccco1	-2	20	-20	-11
CC1(C)CSC(C)(C)C(=O)N1	2	10	-10	-18
O=C(CCc1nc2sc3c(c2c(=O)[nH]1)CCCC3)N1CCN(c2ccccc2)CC1	2	12	-12	-11
COc1cccc(/C=C/C(=O)Nc2cccc(C(C)=O)c2)c1OC	0	x	x	-29
COc1ccc(O)c(/C=N/NC(=O)c2ccc(OCc3cccc(Br)c3)cc2)c1	-2	-129	129*	7
CCOC(=O)c1sc2nc(C3CC3)cc(-c3ccc(F)cc3)c2c1N	-2	-77	77*	-2
SMILES	CDK5 p35 inh	SR-BI uptake up	SR-BI HDL uptake	dFosB activator
C#CCOCCOCCOCCNc1nc(N2CCN(C(=O)CCCCCCCCCCNC(=O)[C@H]([C@@H](C)CC)n3cc(CCCCCN)nn3)CC2)nc(N2CCN(C(=O)CCCCCCCCCCNC(=O)[C@H]([C@@H](C)CC)n3cc(CCCCN=C(N)N)nn3)CC2)n1	8	-40	40	-265
Cn1c2ccccc2c2cc([N+](=O)[O-])ccc21	-1	-13	13	-1
Cc1[nH]n(-c2ccccc2)c(=O)c1N=Nc1c(O)cc(S(=O)(=O)N(C)C)c2ccccc12	2	-136	136*	-4
CCOC(=O)C(=N/O)/C(C)=N/NC(=O)C(=O)Nc1cc(Cl)ccc1Cl	1	-81	81*	-3
COc1ccc(/C=C/C(=O)O)cc1S(=O)(=O)NCc1cccnc1	-1	23	-23	-4
COc1cc(NC(=O)c2cc3ccccc3cc2OC)ccc1NC(=O)c1cccs1	-1	x	71*	-4
C/C(CS(=O)(=O)c1ccc(Cl)cc1)=N/NC(N)=S	0	-57	57	-11
CC(C)Oc1ccccc1/C=N/NC(=O)c1ccccc1Cl	-1	-77	77*	2
CCCn1c(SCC(=O)NC(C)c2ccccc2)n[nH]c1=O (stereo not drawn)	0	9	-9	5
CN(C)c1ccc(C=NCC2COc3ccccc3O2)cc1 (stereo not drawn)	-2	x	x	7
OC(COc1ccc(Br)cc1)CN1CCC(Cc2ccccc2)CC1 (stereo not drawn)	1	0	0	-3
COc1ccccc1C=NN=C(NN=Cc1ccccc1OC)NN=Cc1ccccc1OC	-2	-27	27	44*
COc1c(S(=O)(=O)N2CCN(C)CC2)ccc(Cl)c1Cl	0	-9	9	-3
Cc1nnc2ccc(-c3cccc(NC(=O)c4ccco4)c3)nn12	0	x	x	-5
CS(=O)(=O)c1ncc(Cl)c(C(=O)Nc2ccc3ccccc3c2)n1	0	-93	93*	-8
N#Cc1c(NC(=O)/C=C/c2ccco2)sc2c1CCCC2	0	-80	80*	-15
Cc1nc2cc(-c3ccccc3)nn2c(C)c1CCC(=O)NC(C)c1ccc2c(c1)OCCO2 (stereo not drawn)	0	-77	77*	-11
O=C(Cc1csc(Nc2nc(=S)[nH]c3ccccc23)n1)NCc1cccc(Cl)c1	-2	-30	30	4
CCc1ccccc1NS(=O)(=O)Cc1ccccc1	0	-9	9	-4
CCCCn1nc2cc(C(=O)NC3CCc4ccccc43)ccc2c1OCC (stereo not drawn)	-2	-77	77*	1
COc1cc(OC)cc(-c2c(-c3cccs3)c3cc(-c4ccc5[nH]ccc5c4)ccc3n2C)c1	0	-80	80*	9
Cn1c(CO)c(-c2ccccc2)c2cc([N+](=O)[O-])ccc21	-2	-56	56	-3
CC1(C)CC2(CC(c3cccs3)c3cc(Cl)c(O)cc3O2)NC(=S)N1 (stereo not drawn)	-1	-90	90*	-3
COc1ccc(NC(=O)Cn2nnc(C(=O)NCc3cccs3)c2N)cc1	0	-1	1	14
COc1ccccc1CCNC(=O)C(=O)NCC1OCCCN1S(=O)(=O)c1ccc(F)cc1C (stereo not drawn)	0	-35	35	-8
SMILES	CDK5 p35 inh	SR-BI uptake up	SR-BI HDL uptake	dFosB activator
CCc1ccc(C(=O)CN2C(=O)NC3(CCc4ccccc43)C2=O)cc1 (stereo not drawn)	-3	7	-7	-11
CC1(C(=O)O)CCC(C(=O)Nc2cccc(F)c2)C1(C)C (stereo not drawn)	0	9	-9	2
CCOc1ccc(S(=O)(=O)Nc2ccc(C(=O)N/N=C/c3c(C)nn(-c4ccccc4)c3N3CCCC3)cc2)cc1	1	-54	54	-6
CC1CCc2c(sc(NC(=O)c3cccn3C)c2C(N)=O)C1 (stereo not drawn)	-6	-81	81*	-9
Cc1ccc(OCC(=O)Nc2ccc(S(=O)(=O)N3CCCC3)cc2)cc1	-1	-1	1	-13
NC(=S)NN=C(c1ccc(Br)cc1)C1CC1	2	-79	79*	1
